One test has as its target T1, Caspase-1 (Homo sapiens) (UniProt P29466).
T1 sequence (whole entry): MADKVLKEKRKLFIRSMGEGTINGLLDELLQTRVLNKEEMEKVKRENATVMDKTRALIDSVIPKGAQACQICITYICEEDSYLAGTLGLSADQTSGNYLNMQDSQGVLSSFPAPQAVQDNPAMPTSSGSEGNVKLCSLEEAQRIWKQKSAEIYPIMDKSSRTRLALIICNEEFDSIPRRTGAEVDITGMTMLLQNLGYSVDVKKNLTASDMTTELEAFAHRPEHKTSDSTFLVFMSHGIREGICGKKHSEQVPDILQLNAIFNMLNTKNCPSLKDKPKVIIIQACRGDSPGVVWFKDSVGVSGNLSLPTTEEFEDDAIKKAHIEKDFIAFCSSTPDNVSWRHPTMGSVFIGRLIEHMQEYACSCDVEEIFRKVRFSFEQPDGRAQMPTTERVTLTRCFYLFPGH
Put plainly: Inhibition of ICE in human PBMC. In a few lines:
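Human PBMC isolated from heparinized blood over Ficoll, washed three times in PBS, then held in RPMI 1640 with glutamine, penicillin, streptomycin and 2% human AB serum at 10^6 cells per well. Cells were stimulated overnight with LPS 10 ng/mL with or without inhibitor. Mature IL-1b in the medium was measured by ELISA. IC50 is the concentration reducing IL-1b by 50%.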
What is called IC50 is the concentration that inhibits the measured activity by half. `CC(C)[C@H](NC(=O)OCc1ccccc1)C(=O)N[C@@H](C)C(=O)N[C@@H](CC(=O)O)C(=O)COC(=O)Cc1cccc2ccccc12` gave an IC50 of 600 nM.
Molecule `CC(C)[C@H](NC(=O)OCc1ccccc1)C(=O)N[C@@H](C)C(=O)N[C@@H](CC(=O)O)C(=O)CCCCCc1ccccc1` showed an IC50 of 4900 nM.
Same read-out and setting: the result for `COC(=O)C[C@H]1CCC[C@H]2CC(=O)N(OCC(=O)[C@H](CC(=O)O)NC(=O)[C@H](C)NC(=O)[C@@H](NC(=O)OCc3ccccc3)C(C)C)[C@@H]12` reads 4800 nM; that for `CC(=O)N[C@@H](Cc1ccc(O)cc1)C(=O)N[C@H](C(=O)N[C@@H](C)C(=O)N[C@@H](CC(=O)O)C(=O)CCCCCc1ccccc1)C(C)C`, 900 nM.
Molecule `CC(C)[C@H](NC(=O)OCc1ccccc1)C(=O)N[C@@H](C)C(=O)N[C@@H](CC(=O)O)C(=O)COC(=O)C(Cc1ccccc1)Cc1ccccc1` displayed an IC50 of 1400 nM.
In turn, `CC(C)[C@H](NC(=O)OCc1ccccc1)C(=O)N[C@@H](C)C(=O)N[C@@H](CC(=O)O)C(=O)CON1C(=O)Cc2ccccc21` displayed an IC50 of 3000 nM.
As for `CC(C)[C@H](NC(=O)OCc1ccccc1)C(=O)N[C@@H](C)C(=O)N[C@@H](CC(=O)O)C(=O)COC(=O)CC(c1ccccc1)c1ccccc1`, half-maximal inhibition (IC50) required 4300 nM.
As for `CC(C)[C@H](NC(=O)OCc1ccccc1)C(=O)N[C@@H](C)C(=O)N[C@@H](CC(=O)O)C(=O)CON1C(=O)C[C@@H]2CCCC[C@@H]21`, the IC50 amounted to 2400 nM.

The next test has as its target T2, Caspase-1 (Homo sapiens, UniProt P29466).
T2 sequence (P29466 whole entry): T1 sequence (whole entry)
Put plainly: Inhibition of ICE. The procedure, abridged:
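Recombinant ICE; inhibition followed by fluorescence. Ki reported as the geometric mean of two or more experiments.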
One may read the Ki as a measure of affinity in units of concentration, obtained from inhibition or displacement. A low value points to higher affinity. For the molecule `Cc1ccc(CC(=O)OCC(=O)[C@H](CC(=O)O)NC(=O)OCc2ccccc2)c2ccccc12`, the Ki was determined as 1300 nM. This counts as single-digit micromolar.
In the case of `O=C(O)C[C@H](NC(=O)OCc1ccccc1)C(=O)CON1C(=O)C2C3C=CC(O3)C2C1=O` (stereo partly specified), the Ki was 1500 nM.
As for `O=C(O)C[C@H](NC(=O)OCc1ccccc1)C(=O)COC(=O)Cc1ccccc1`, the Ki was determined as 8300 nM.
Take `Cc1cccc2cccc(CC(=O)OCC(=O)[C@H](CC(=O)O)NC(=O)OCc3ccccc3)c12`: the Ki amounted to 8500 nM. The Ki values of the last two molecules are within 1.5-fold of each other.
As to `O=C(O)C[C@H](NC(=O)OCc1ccccc1)C(=O)COC(=O)CCc1ccccc1`, the inhibition constant Ki was determined as 4500 nM.
The same measure, in the same setting: the result for `O=C(O)C[C@H](NC(=O)OCc1ccccc1)C(=O)COCCCCCc1ccccc1` reads 119000 nM.
Molecule `O=C(O)C[C@H](NC(=O)OCc1ccccc1)C(=O)CON1C(=O)C[C@@H]2CCCC[C@@H]21` yielded a Ki of 9200 nM.
The molecule `O=C(O)C[C@H](NC(=O)OCc1ccccc1)C(=O)COC(=O)CCc1ccc2ccccc2c1` displayed a Ki of 6000 nM.
In turn, `CC(C)[C@H](NC(=O)OCc1ccccc1)C(=O)N[C@@H](C)C(=O)N[C@@H](CC(=O)O)C(=O)COC(=O)Cc1cccc2ccccc12` displayed an IC50 of 2 nM and an inhibition constant (Ki) of 3 nM.
For the molecule `O=C(O)C[C@H](NC(=O)OCc1ccccc1)C(=O)COC(=O)Cc1csc2ccccc12`, the Ki came out at 1200 nM. This counts as single-digit micromolar.
For `Cc1cccc2c(CC(=O)OCC(=O)[C@H](CC(=O)O)NC(=O)OCc3ccccc3)cccc12`, the inhibitory constant (Ki) worked out at 2000 nM.
In turn, `CC(C)[C@H](NC(=O)OCc1ccccc1)C(=O)N[C@@H](C)C(=O)N[C@@H](CC(=O)O)C(=O)CCCCCc1ccccc1` showed an IC50 of 976 nM and a Ki of 134 nM.
`O=C(O)C[C@H](NC(=O)OCc1ccccc1)C(=O)COC(=O)Cc1cccc2ccccc12`: the Ki turned out to be 500 nM.
`COC(=O)C[C@H]1CCC[C@H]2CC(=O)N(OCC(=O)[C@H](CC(=O)O)NC(=O)[C@H](C)NC(=O)[C@@H](NC(=O)OCc3ccccc3)C(C)C)[C@@H]12`: the IC50 was 26 nM and the Ki is 7 nM.
With `O=C(O)C[C@H](NC(=O)OCc1ccccc1)C(=O)COC(=O)CSc1ccccc1`, the affinity, expressed as Ki, was 1100 nM. This counts as single-digit micromolar.
For the molecule `O=C(O)C[C@H](NC(=O)OCc1ccccc1)C(=O)CON1Cc2ccccc2C1=O`, the Ki turned out to be 14000 nM. Against the preceding molecule, the Ki is about 13-fold higher.
`O=C(O)C[C@H](NC(=O)OCc1ccccc1)C(=O)COC(=O)Cc1coc2ccccc12` returned a Ki of 800 nM. This Ki lies about 18-fold lower than the previous one.
The molecule `O=C(O)C[C@H](NC(=O)OCc1ccccc1)C(=O)COC(=O)Cc1ccc2ccccc2c1` showed a Ki of 1300 nM. This Ki is about 1.6-fold higher than that of the molecule before.
`CC(=O)N[C@@H](Cc1ccc(O)cc1)C(=O)N[C@H](C(=O)N[C@@H](C)C(=O)N[C@@H](CC(=O)O)C(=O)CCCCCc1ccccc1)C(C)C` came in with an IC50 of 78 nM.
`O=C(O)C[C@H](NC(=O)OCc1ccccc1)C(=O)CONC(=O)Cc1cccc2ccccc12` showed a Ki of 84000 nM.
The same measure, in the same setting: the result for `O=C(O)C[C@H](NC(=O)OCc1ccccc1)C(=O)COC(=O)CC(c1ccccc1)c1ccccn1` (stereo partly specified) reads 1100 nM; that for `O=C(O)C[C@H](NC(=O)OCc1ccccc1)C(=O)CONC(=O)Cc1ccccc1`, 66500 nM.
Turning to `CC(C)[C@H](NC(=O)OCc1ccccc1)C(=O)N[C@@H](C)C(=O)N[C@@H](CC(=O)O)C(=O)COC(=O)C(Cc1ccccc1)Cc1ccccc1`, the midpoint of inhibition, the IC50, lay at 3 nM and the inhibitory constant (Ki) worked out at 2 nM.
Molecule `CC(C)[C@H](NC(=O)OCc1ccccc1)C(=O)N[C@@H](C)C(=O)N[C@@H](CC(=O)O)C(=O)CON1C(=O)Cc2ccccc21` yielded an IC50 of 3 nM and a Ki of 2 nM.
As to `CC(C)[C@H](NC(=O)OCc1ccccc1)C(=O)N[C@@H](C)C(=O)N[C@@H](CC(=O)O)C(=O)COC(=O)CC(c1ccccc1)c1ccccc1`, the 50% inhibitory concentration (IC50) was 5 nM and the Ki is 1 nM.
The molecule `COC(=O)C[C@H]1CCC[C@H]2CC(=O)N(OCC(=O)[C@H](CC(=O)O)NC(=O)OCc3ccccc3)[C@@H]12` gave a Ki of 15000 nM.
For the molecule `O=C(O)C[C@H](NC(=O)OCc1ccccc1)C(=O)COC(=O)CC(c1ccccc1)c1ccccc1`, the Ki came out at 800 nM. Compared with the last molecule, the Ki is about 19-fold lower.
For the molecule `CC(C(=O)OCC(=O)[C@H](CC(=O)O)NC(=O)OCc1ccccc1)c1cccc2ccccc12` (stereo partly specified), the affinity, expressed as Ki, was 1000 nM.
`CC(C)[C@H](NC(=O)OCc1ccccc1)C(=O)N[C@@H](C)C(=O)N[C@@H](CC(=O)O)C(=O)CON1C(=O)C[C@@H]2CCCC[C@@H]21` displayed an IC50 of 3 nM and a Ki of 1 nM.
`O=C(O)C[C@H](NC(=O)OCc1ccccc1)C(=O)CON1C(=O)C[C@@H]2CCCC[C@H]21` returned a Ki of 17500 nM.
Take `O=C(O)C[C@H](NC(=O)OCc1ccccc1)C(=O)COC(=O)CCCc1ccccc1`: the Ki worked out at 16000 nM.
Still for that read-out and setting: as for `O=C(O)C[C@H](NC(=O)OCc1ccccc1)C(=O)CONC(=O)c1ccccc1`, the figure is 21000 nM; as for `O=C(O)C[C@H](NC(=O)OCc1ccccc1)C(=O)CONC(=O)CCc1ccccc1`, 27500 nM; as for `O=C(O)C[C@H](NC(=O)OCc1ccccc1)C(=O)CONC(=O)CCc1cccc2ccccc12`, 298000 nM.
`O=C(O)C[C@H](NC(=O)OCc1ccccc1)C(=O)COC(=O)Cc1cccc2scnc12` showed an inhibition constant Ki of 2600 nM.
Same read-out and setting: as for `O=C(O)C[C@H](NC(=O)OCc1ccccc1)C(=O)COC(=O)COc1ccccc1`, the figure is 1700 nM; as for `O=C(O)C[C@H](NC(=O)OCc1ccccc1)C(=O)CON1C(=O)Cc2ccccc21`, 6770 nM; as for `Cc1ccc2ccccc2c1CC(=O)OCC(=O)[C@H](CC(=O)O)NC(=O)OCc1ccccc1`, 4400 nM.
Take `O=C(O)C[C@H](NC(=O)OCc1ccccc1)C(=O)COC(=O)COc1cccc2ccccc12`: the affinity corresponds to a Ki of 1000 nM.
The molecule `O=C(O)C[C@H](NC(=O)OCc1ccccc1)C(=O)COC(=O)Cc1c[nH]c2ccccc12` had an inhibitory constant (Ki) of 600 nM.
As to `O=C(O)C[C@H](NC(=O)OCc1ccccc1)C(=O)COC(=O)CNc1ccccc1`, the Ki is 5600 nM.
